# Measurements reported in ChEMBL document CHEMBL4043311, “Developing Equipotent Teixobactin Analogues against Drug-Resistant Bacteria and Discovering a Hydrophobic Interaction between Lipid II and Teixobactin” (J Med Chem, 2018).
# Active and inactive are the calls of the source. The rule behind the calls is not given here.
# Key:
# Staphylococcus aureus [1] = experiment: Antibacterial activity against methicillin-resistant Staphylococcus aureus BAA-1695 after 20 hrs by broth microdilution method; assay type: functional; settings: BAA-1695, 20 h
# Outline: (§1)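 Broth microdilution per CLSI in cation-adjusted Mueller-Hinton broth with 0.002% polysorbate 80. Analogues were made up as 10 mg/mL DMSO stocks, then diluted in MHB. Inoculum approx. 5×10^5 cells/mL. Incubated 20 h at 37°C; MIC taken as the lowest concentration with no visible growth. Run three times.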
# Staphylococcus aureus [2] = experiment: Antibacterial activity against Staphylococcus aureus ATCC 29213 at lipid 2/test compound molar ratio 0.5 preincubated with lipid 2 for 30 mins followed by bacterial inoculation measured after overnight incubation; assay type: functional
# Outline: (§2)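 Test agent at 4x or 8x its broth MIC mixed with lipid II or C55-P (2x or 0.5x molar excess over compound) in MHII broth with 0.05% tween-80, 30 min at rt; exponential S. aureus ATCC 29213 then added to final OD600 0.001. Overnight at 37 °C; growth judged by eye and plate-reader absorbance. Run two or three times.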
# [3] = Binding affinity to lipid 2 at 1 to 4 nmol after 30 mins by TLC method
# Outline: (§3)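 Lipid II or C55-P (1 nmol) incubated with 1, 2, 3 or 4 nmol compound in 50 mM Tris/HCl pH 7.5, 30 min at rt. Extracted twice with pyridinium acetate (6 M, pH 4.2)/butanol (1:2), then washed with butanol-saturated water. Organic phase run on silica TLC in chloroform/methanol/water/ammonia (88:48:10:1) and stained with phosphomolybdic acid; loss of lipid band scored. Done twice.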
# Staphylococcus aureus [4] = experiment: Antibacterial activity against Staphylococcus aureus ATCC 29213 at undecaprenyl-phosphate/test compound molar ratio 0.5 to 2 preincubated with undecaprenyl-phosphate for 30 mins followed by bacterial inoculation measured after overnight incubation; assay type: functional; outline: as §2
# Streptococcus pyogenes = experiment: Antibacterial activity against Streptococcus pyogenes ATCC 19615 after 20 hrs by broth microdilution method; assay type: functional; settings: ATCC 19615, 20 h
# Outline: (§4)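 CLSI broth microdilution in cation-adjusted Mueller-Hinton broth with 3% lysed horse blood for streptococci and 0.002% polysorbate 80. Compounds taken from 10 mg/mL DMSO stocks and diluted in broth. Inoculum about 5×10^5 cells/mL. After 20 h at 37 °C, MIC read as lowest concentration with no visible growth. Done three times.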
# Streptococcus pneumoniae = experiment: Antibacterial activity against Streptococcus pneumoniae D39 after 20 hrs by broth microdilution method; assay type: functional; settings: D39, 20 h; outline: as §4
# [5] = Binding affinity to undecaprenyl-phosphate at 1 to 4 nmol after 30 mins by TLC method; outline: as §3
# Enterococcus faecalis = experiment: Antibacterial activity against […] Enterococcus faecalis ATCC 29212 after 20 hrs by broth microdilution method; assay type: functional; settings: ATCC 29212, 20 h; outline: as §1
# Staphylococcus aureus [6] = experiment: Antibacterial activity against methicillin-sensitive Staphylococcus aureus TH 4806 after 20 hrs by broth microdilution method; assay type: functional; settings: TH 4806, 20 h; outline: as §1
# Staphylococcus aureus [7] = experiment: Antibacterial activity against Staphylococcus aureus ATCC 29213 at lipid 2/test compound molar ratio 2 preincubated with lipid 2 for 30 mins followed by bacterial inoculation measured after overnight incubation; assay type: functional; outline: as §2
smiles,measurement,setting,value
CC[C@@H](C)[C@@H](NC(=O)[C@@H](CCC(N)=O)NC(=O)[C@H](CO)NC(=O)[C@@H](NC(=O)[C@@H](Cc1ccccc1)NC(=O)CN1CCOCC1)[C@@H](C)CC)C(=O)N[C@H](C(=O)N[C@@H](CO)C(=O)N[C@H]1C(=O)N[C@@H](C)C(=O)N[C@@H](CCCNC(=N)N)C(=O)N[C@@H]([C@@H](C)CC)C(=O)O[C@H]1C)[C@@H](C)CC,MIC,Staphylococcus aureus [1],> 32 µg/mL
CC[C@@H](C)[C@@H](NC(=O)[C@@H](CCC(N)=O)NC(=O)[C@H](CO)NC(=O)[C@@H](NC(=O)[C@@H](Cc1ccccc1)NC)[C@@H](C)CC)C(=O)N[C@H](C(=O)O)[C@@H](C)CC,MIC,Staphylococcus aureus [1],> 32 µg/mL
CC[C@@H](C)[C@@H](NC(=O)[C@@H](CCC(N)=O)NC(=O)[C@H](CO)NC(=O)[C@@H](NC(=O)[C@H](N)Cc1ccc(-c2ccc(-c3ccccc3)cc2)cc1)[C@@H](C)CC)C(=O)N[C@H](C(=O)N[C@@H](CO)C(=O)N[C@H]1C(=O)N[C@@H](C)C(=O)N[C@@H](CCCCN)C(=O)N[C@@H]([C@@H](C)CC)C(=O)O[C@H]1C)[C@@H](C)CC,MIC,Staphylococcus aureus [1],1 µg/mL
CC[C@@H](C)[C@@H](NC(=O)[C@@H](CCC(N)=O)NC(=O)[C@H](CO)NC(=O)[C@@H](NC(=O)[C@H](N)Cc1ccc(N)cc1)[C@@H](C)CC)C(=O)N[C@H](C(=O)N[C@@H](CO)C(=O)N[C@H]1C(=O)N[C@@H](C)C(=O)N[C@@H](CCCNC(=N)N)C(=O)N[C@@H]([C@@H](C)CC)C(=O)O[C@H]1C)[C@@H](C)CC,MIC,Staphylococcus aureus [1],> 32 µg/mL
CC[C@@H](C)[C@@H](NC(=O)[C@@H](CCC(N)=O)NC(=O)[C@H](CO)NC(=O)[C@@H](NC(=O)C(Cc1ccccc1)NC)[C@@H](C)CC)C(=O)N[C@H](C(=O)N[C@@H](CO)C(=O)N[C@H]1C(=O)N[C@@H](C)C(=O)N[C@@H](CCCNC(=N)N)C(=O)N[C@@H]([C@@H](C)CC)C(=O)O[C@H]1C)[C@@H](C)CC (some centres undefined),MIC,Staphylococcus aureus [1],2 µg/mL
CC[C@@H](C)[C@@H](NC(=O)[C@@H](CCC(N)=O)NC(=O)[C@H](CO)NC(=O)[C@@H](NC(=O)[C@H](N)Cc1ccc(-c2ccccc2)cc1)[C@@H](C)CC)C(=O)N[C@H](C(=O)N[C@@H](CO)C(=O)N[C@H]1C(=O)N[C@@H](C)C(=O)N[C@@H](CCCNC(=N)N)C(=O)N[C@@H]([C@@H](C)CC)C(=O)O[C@H]1C)[C@@H](C)CC,MIC,Staphylococcus aureus [1],1 µg/mL
CC[C@@H](C)[C@@H](NC(=O)[C@@H](CCC(N)=O)NC(=O)[C@H](CO)NC(=O)[C@@H](NC(=O)[C@H](N)Cc1ccc(O)cc1)[C@@H](C)CC)C(=O)N[C@H](C(=O)N[C@@H](CO)C(=O)N[C@H]1C(=O)N[C@@H](C)C(=O)N[C@@H](CCCNC(=N)N)C(=O)N[C@@H]([C@@H](C)CC)C(=O)O[C@H]1C)[C@@H](C)CC,MIC,Staphylococcus aureus [1],> 32 µg/mL
CC[C@@H](C)[C@@H](NC(=O)[C@@H](CCC(=O)NCCN(C)C)NC(=O)[C@H](CO)NC(=O)[C@@H](NC(=O)[C@H](N)Cc1ccc(-c2ccccc2)cc1)[C@@H](C)CC)C(=O)N[C@H](C(=O)N[C@@H](CO)C(=O)N[C@H]1C(=O)N[C@@H](C)C(=O)N[C@@H](CCCCN)C(=O)N[C@@H]([C@@H](C)CC)C(=O)O[C@H]1C)[C@@H](C)CC,MIC,Staphylococcus aureus [1],2 µg/mL
CCCc1ccc(-c2ccc(C[C@@H](N)C(=O)N[C@H](C(=O)N[C@@H](CO)C(=O)N[C@H](CCC(N)=O)C(=O)N[C@@H](C(=O)N[C@H](C(=O)N[C@@H](CO)C(=O)N[C@H]3C(=O)N[C@@H](C)C(=O)N[C@@H](CCCCN)C(=O)N[C@@H]([C@@H](C)CC)C(=O)O[C@H]3C)[C@@H](C)CC)[C@H](C)CC)[C@@H](C)CC)cc2)cc1,MIC,Staphylococcus aureus [1],0.5 µg/mL
CC[C@@H](C)[C@@H](NC(=O)[C@@H](CCC(N)=O)NC(=O)[C@H](CO)NC(=O)[C@@H](NC(=O)[C@H](N)Cc1ccc(-c2ccccc2)cc1)[C@@H](C)CC)C(=O)N[C@H](C(=O)N[C@@H](CO)C(=O)N[C@H]1C(=O)N[C@@H](C)C(=O)N[C@@H](CCCCN)C(=O)N[C@@H]([C@@H](C)CC)C(=O)N[C@H]1C)[C@@H](C)CC,Activity,Staphylococcus aureus [2],Active
same,Activity,[3],Active
same,Activity,Staphylococcus aureus [4],Active
same,MIC,Streptococcus pyogenes,< 0.25 µg/mL
same,MIC,Streptococcus pneumoniae,< 0.032 µg/mL
same,MIC,Staphylococcus aureus [1],0.25 µg/mL
same,Activity,[5],inactive
same,MIC,Enterococcus faecalis,0.5 µg/mL
same,MIC,Staphylococcus aureus [6],0.25 µg/mL
same,Activity,Staphylococcus aureus [7],inactive
CC[C@@H](C)[C@@H](NC(=O)[C@@H](CCC(N)=O)NC(=O)[C@H](CO)NC(=O)[C@@H](N)[C@@H](C)CC)C(=O)N[C@H](C(=O)N[C@@H](CO)C(=O)N[C@H]1C(=O)N[C@@H](C)C(=O)N[C@@H](CCCNC(=N)N)C(=O)N[C@@H]([C@@H](C)CC)C(=O)O[C@H]1C)[C@@H](C)CC,MIC,Staphylococcus aureus [1],> 32 µg/mL
CC[C@H](C)[C@H](NC(=O)[C@H](N)Cc1ccccc1)C(=O)N[C@@H](COP(=O)(O)O)C(=O)N[C@H](CCC(N)=O)C(=O)N[C@@H](C(=O)N[C@H](C(=O)N[C@@H](CO)C(=O)N[C@H]1C(=O)N[C@@H](C)C(=O)N[C@@H](CCCNC(=N)N)C(=O)N[C@@H]([C@@H](C)CC)C(=O)O[C@H]1C)[C@@H](C)CC)C(C)C,MIC,Staphylococcus aureus [1],> 32 µg/mL
CC[C@@H](C)[C@@H](NC(=O)[C@@H](CCCNC(=N)N)NC(=O)[C@H](CO)NC(=O)[C@@H](NC(=O)[C@H](N)Cc1ccc(-c2ccccc2)cc1)[C@@H](C)CC)C(=O)N[C@H](C(=O)N[C@@H](CO)C(=O)N[C@H]1C(=O)N[C@@H](C)C(=O)N[C@@H](CCCCN)C(=O)N[C@@H]([C@@H](C)CC)C(=O)O[C@H]1C)[C@@H](C)CC,MIC,Staphylococcus aureus [1],2 µg/mL
CC[C@@H](C)[C@@H](NC(=O)[C@@H](CCC(N)=O)NC(=O)[C@H](CO)NC(=O)[C@@H](NC(=O)[C@H](N)Cc1ccc(C)cc1)[C@@H](C)CC)C(=O)N[C@H](C(=O)N[C@@H](CO)C(=O)N[C@H]1C(=O)N[C@@H](C)C(=O)N[C@@H](CCCNC(=N)N)C(=O)N[C@@H]([C@@H](C)CC)C(=O)O[C@H]1C)[C@@H](C)CC,MIC,Staphylococcus aureus [1],2 µg/mL
CC[C@@H](C)[C@@H](NC(=O)[C@@H](CCC(N)=O)NC(=O)[C@H](CO)NC(=O)[C@@H](NC(=O)[C@H](N)Cc1ccc(O[C@H]2O[C@@H](CO)[C@@H](O)[C@@H](O)[C@@H]2O)cc1)[C@@H](C)CC)C(=O)N[C@H](C(=O)N[C@@H](CO)C(=O)N[C@H]1C(=O)N[C@@H](C)C(=O)N[C@@H](CCCNC(=N)N)C(=O)N[C@@H]([C@@H](C)CC)C(=O)O[C@H]1C)[C@@H](C)CC,MIC,Staphylococcus aureus [1],> 32 µg/mL
CC[C@@H](C)[C@@H](NC(=O)[C@@H](CCCN)NC(=O)[C@H](CO)NC(=O)[C@@H](NC(=O)[C@H](N)Cc1ccc(-c2ccccc2)cc1)[C@@H](C)CC)C(=O)N[C@H](C(=O)N[C@@H](CO)C(=O)N[C@H]1C(=O)N[C@@H](C)C(=O)N[C@@H](CCCCN)C(=O)N[C@@H]([C@@H](C)CC)C(=O)O[C@H]1C)[C@@H](C)CC,MIC,Staphylococcus aureus [1],2 µg/mL
CC[C@@H](C)[C@@H](NC(=O)[C@@H](CCC(N)=O)NC(=O)[C@H](CO)NC(=O)[C@@H](NC(=O)[C@H](N)Cc1ccc(-c2ccc(C(F)(F)F)cc2)cc1)[C@@H](C)CC)C(=O)N[C@H](C(=O)N[C@@H](CO)C(=O)N[C@H]1C(=O)N[C@@H](C)C(=O)N[C@@H](CCCCN)C(=O)N[C@@H]([C@@H](C)CC)C(=O)O[C@H]1C)[C@@H](C)CC,MIC,Staphylococcus aureus [1],0.5 µg/mL
CC[C@@H](C)[C@H]1NC(=O)[C@H](CCCNC(=N)N)NC(=O)[C@H](C)NC(=O)[C@H](NC(=O)[C@@H](N)CO)[C@H](C)CC1=O,MIC,Staphylococcus aureus [1],> 32 µg/mL
CC[C@@H](C)[C@@H](NC(=O)[C@@H](CCC(N)=O)NC(=O)[C@H](CO)NC(=O)[C@@H](NC(=O)[C@@H](Cc1ccccc1)NC)[C@@H](C)CC)C(=O)N[C@H](C(=O)N[C@@H](CO)C(=O)N[C@H]1C(=O)N[C@@H](C)C(=O)N[C@@H](CCCCN)C(=O)N[C@@H]([C@@H](C)CC)C(=O)O[C@H]1C)[C@@H](C)CC,MIC,Staphylococcus aureus [1],1 µg/mL
CC[C@@H](C)[C@@H](NC(=O)[C@@H](CCC(N)=O)NC(=O)[C@H](CO)NC(=O)[C@@H](NC(=O)[C@H](N)Cc1ccc(-c2ccc(C)cc2)cc1)[C@@H](C)CC)C(=O)N[C@H](C(=O)N[C@@H](CO)C(=O)N[C@H]1C(=O)N[C@@H](C)C(=O)N[C@@H](CCCCN)C(=O)N[C@@H]([C@@H](C)CC)C(=O)O[C@H]1C)[C@@H](C)CC,MIC,Staphylococcus aureus [1],0.5 µg/mL
